{"data": "Measured values collected from several papers"}
{"Structure (SMILES)": "CCOC(=O)C1=C(C)N/C(=C/c2cc(C)n(-c3ccc(S(=O)(=O)C(F)(F)F)cc3)c2C)C1=O", "method": "HPLC", "pH": "pH 7.4", "chromatographic logD": 3.4}
{"Structure (SMILES)": "CC(C)[C@@H]1Cn2ncc(-c3ccc(C(=O)N4CCCc5ccccc54)cc3)c2CN1C(=O)Cc1ccccc1", "method": "HPLC", "pH": "pH 7.4", "chromatographic logD": 5.3}
{"Structure (SMILES)": "CCOC(=O)C1=C(C)N/C(=C/c2cc(C)n(-c3ccc(CN(C)C)cc3)c2C)C1=O", "method": "HPLC", "pH": "pH 7.4", "chromatographic logD": 2.1}
{"Structure (SMILES)": "Cc1oc(-c2ccccc2)nc1C(=O)NCCN1CCCCCC1=O", "pH": "pH 7.4", "chromatographic logD": 4.5}
{"Structure (SMILES)": "Nc1cccc2c1CN(C1CCC(=O)NC1=O)C2=O (stereo not shown)", "method": "HPLC", "pH": "pH 7.4", "chromatographic logD": -0.4}
{"Structure (SMILES)": "CO[C@@H](C(=O)N1Cc2c(-c3ccc(C(=O)N4CCCc5ccccc54)cc3)cnn2C[C@H]1C(C)C)c1cnn(C)c1 (single isomer, unassigned)", "method": "HPLC", "pH": "pH 7.4", "chromatographic logD": 4.1}
{"Structure (SMILES)": "CCOC(=O)C1=C(C)N/C(=C/c2cc(C)n(-c3ccc(SC)cc3)c2C)C1=O", "method": "HPLC", "pH": "pH 7.4", "chromatographic logD": 3.3}
{"Structure (SMILES)": "CC(C)(C)C1=CC(=NNC(=O)c2ccc([N+](=O)[O-])cc2)C=C(C(C)(C)C)C1=O", "method": "HPLC", "pH": "pH 7.4", "chromatographic logD": 4.9}
{"Structure (SMILES)": "C[C@@H]1Cn2ncc(-c3ccc(C(=O)N4CCCc5ccccc54)cc3)c2CN1C(=O)Cc1ccccc1", "method": "HPLC", "pH": "pH 7.4", "chromatographic logD": 4.9}
{"Structure (SMILES)": "CCc1nnc(NC(=O)c2nc(-c3ccc(Cl)cc3)n3c2CCCCC3)s1", "pH": "pH 7.4", "chromatographic logD": 6.8}
{"Structure (SMILES)": "CC1=C(C#N)[C@@H](c2ccc(C#N)cc2S(C)(=O)=O)N(C)C(=O)N1c1cccc(C(F)(F)F)c1", "method": "HPLC", "pH": "pH 7.5", "chromatographic logD": 3}
{"Structure (SMILES)": "CCOC(=O)C1=C(C)N/C(=C/c2cc(C)n(-c3ccc(CN4CCCCC4)cc3)c2C)C1=O", "method": "HPLC", "pH": "pH 7.4", "chromatographic logD": 2.7}
{"Structure (SMILES)": "O=C(Nc1ccc2c(c1)B(O)OC2)Nc1ccc(F)c(C(F)(F)F)c1", "method": "HPLC", "pH": "pH 7.4", "chromatographic logD": 2.5}
{"Structure (SMILES)": "CC1=C(C#N)[C@@H](c2ccc(C#N)cc2)NC(=O)N1c1cccc(C(F)(F)F)c1", "method": "HPLC", "pH": "pH 7.5", "chromatographic logD": 2.8}
{"Structure (SMILES)": "CCn1c(-c2nc3ccc(C(=O)N4CCCC(N)C4)cc3n2C)cc2ccccc21 (stereo not shown)", "method": "HPLC", "pH": "pH 7.4", "chromatographic logD": 3}
{"Structure (SMILES)": "Cc1n[nH]c(CC(=O)N2Cc3c(-c4ccc(C(=O)N5CCCc6ccccc65)cc4)cnn3C[C@H]2C)n1", "method": "HPLC", "pH": "pH 7.4", "chromatographic logD": 2.7}
{"Structure (SMILES)": "CC1=C(C(N)=O)C(=O)/C(=C\\c2cc(C)n(-c3ccccc3C(F)(F)F)c2C)N1", "method": "HPLC", "pH": "pH 7.4", "chromatographic logD": 2.8}
{"Structure (SMILES)": "C[C@@H]1Cn2ncc(-c3ccc(C(=O)N4CCCc5ccccc54)cc3)c2CN1C(=O)[C@H](C)c1ccccc1", "method": "HPLC", "pH": "pH 7.4", "chromatographic logD": 5.2}
{"Structure (SMILES)": "CCOC(=O)C1=C(C)N/C(=C/c2cc(CC)n(-c3ccccc3C(F)(F)F)c2CC)C1=O", "method": "HPLC", "pH": "pH 7.4", "chromatographic logD": 3.6}
{"Structure (SMILES)": "CCn1c(-c2nc3cc(C(=O)N4CCC[C@@H](N)C4)cc(OC)c3n2C)cc2cccnc21", "method": "HPLC", "pH": "pH 7.4", "chromatographic logD": 2.4}
{"Structure (SMILES)": "CCn1cnnc1C1CCN(C(=O)c2cn3ccc(C)cc3n2)CC1", "pH": "pH 7.4", "chromatographic logD": 1.2}
{"Structure (SMILES)": "CC1=C(C(=O)O)C(=O)/C(=C\\c2cc(C)n(-c3ccccc3C(F)(F)F)c2C)N1", "method": "HPLC", "pH": "pH 7.4", "chromatographic logD": 3.2}
